Data on two compounds can be found in ChEMBL document CHEMBL5247578, “Effective synthesis of benzimidazoles-imidazo[1,2-a]pyrazine conjugates: A comparative study of mono-and bis-benzimidazoles for antitumor activity” (Eur J Med Chem, 2019).

One may read the TGI as the concentration giving total growth inhibition. As a reminder, the GI50 is the concentration giving 50% growth inhibition.

Assay [1] deals with SF-295. The assay is described as follows: Growth inhibition against human SF-295 cells assessed as total growth inhibitory concentration incubated for 48 hrs by sulforhodamine B assay. The assay is classed as functional. (The SRB assay estimates cell density from bound dye.)
Another assay has as its system MDA-MB-468. The assay is described as follows: Growth inhibition against human MDA-MB-468 cells incubated for 48 hrs by sulforhodamine B assay. The assay is classed as functional.
In the next assay the test system is UACC-257. Put plainly: Growth inhibition against human UACC-257 cells incubated for 48 hrs by sulforhodamine B assay. The assay is classed as functional.
Assay [2] relates to MDA-MB-435. Put plainly: Growth inhibition against human MDA-MB-435 cells incubated for 48 hrs by sulforhodamine B assay. It counts as functional.
For a further assay, the system named is RPMI-8226. Put plainly: Growth inhibition against human RPMI-8226 cells incubated for 48 hrs by sulforhodamine B assay. It counts as functional.
The test system of another assay is CCRF-CEM. Put plainly: Antiproliferative activity against human CCRF-CEM cells assessed as cell growth at 0.0000001 M incubated for 48 hrs by SRB assay relative to control. The assay is classed as functional. To be noted: dose 100 nM, read-out: Activity. In outline:
(§1)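 NCI-60 five-dose screen over 10^-4–10^-8 M (10-fold dilutions). Cells grown in RPMI 1640 with 5% FBS and 2 mM L-glutamine, seeded at 5,000–40,000 cells/well and preincubated 24 h. Drug from DMSO stock, 48 h at 37 °C, 5% CO2. Adherent cells TCA-fixed and stained with 0.4% SRB; A515 read. Percent growth = (Ti−Tz)/(C−Tz)×100, or (Ti−Tz)/Tz×100 when Ti<Tz.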

The subject of assay [3] is SF-295. Put plainly: Antiproliferative activity against human SF-295 cells assessed as cell growth at 0.0000001 M incubated for 48 hrs by SRB assay relative to control. It counts as functional. As to conditions: dose 100 nM, read-out: Activity.
The subject of a further assay is 786-0. The assay is described as follows: Antiproliferative activity against human 786-0 cells assessed as cell growth at 0.0000001 M incubated for 48 hrs by SRB assay relative to control. As to conditions: dose 100 nM, read-out: Activity. The assay is classed as functional. In outline:
as §1

A further assay relates to NCI-H322M. The assay is described as follows: Antiproliferative activity against human NCI-H322M cells assessed as cell growth at 0.000001 M incubated for 48 hrs by SRB assay relative to control. The assay is classed as functional. To be noted: read-out: Activity.
In the next assay the test system is NCI-H522. Put plainly: Antiproliferative activity against human NCI-H522 cells assessed as cell growth at 0.000001 M incubated for 48 hrs by SRB assay relative to control. It counts as functional. As to conditions: read-out: Activity.
In assay [4] the test system is SF-295. Put plainly: Antiproliferative activity against human SF-295 cells assessed as cell growth at 0.000001 M incubated for 48 hrs by SRB assay relative to control. The assay is classed as functional. To be noted: read-out: Activity.
For a further assay, the system named is PC-3. The assay is described as follows: Antiproliferative activity against human PC-3 cells assessed as cell growth at 0.000001 M incubated for 48 hrs by SRB assay relative to control. The assay is classed as functional. As to conditions: read-out: Activity.
A further assay has as its system HL-60. Put plainly: Antiproliferative activity against human HL-60 cells assessed as cell growth at 0.00001 M incubated for 48 hrs by SRB assay relative to control. The assay is classed as functional. As to conditions: read-out: Activity. The method, boiled down:
(§2)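 NCI-60 five-dose screen (10^-4 to 10^-8 M). Cells grown in RPMI 1640 with 5% FBS and 2 mM L-glutamine, plated at 5,000-40,000 cells/well and preincubated 24 h. Drug given from DMSO stock, then 48 h at 37 °C, 5% CO2. For adherent lines, cells fixed with cold TCA, SRB-stained and read at 515 nm. Percent growth taken against time-zero and untreated control.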

The test system of a further assay is COLO 205. Put plainly: Antiproliferative activity against human COLO 205 cells assessed as cell growth at 0.0001 M incubated for 48 hrs by SRB assay relative to control. It counts as functional. To be noted: read-out: Activity. The method, boiled down:
as §1

The test system of a further assay is HCT-116. Put plainly: Antiproliferative activity against human HCT-116 cells assessed as cell growth at 0.0001 M incubated for 48 hrs by SRB assay relative to control. To be noted: read-out: Activity. It counts as functional. In outline: as §2
The test system of assay [5] is Calf thymus DNA. Put plainly: Binding affinity to calf thymus DNA assessed as gibbs free energy change at temperature of 318 K by Van't Hoff plot analysis. The assay is classed as nucleic-acid assay. As to conditions: Bos taurus.
Assay [6] deals with Calf thymus DNA. Put plainly: Binding affinity to calf thymus DNA assessed as gibbs free energy change at temperature of 298 K by Van't Hoff plot analysis. It counts as nucleic-acid assay. As to conditions: Bos taurus.
The subject of assay [7] is Calf thymus DNA. Put plainly: Binding affinity to calf thymus DNA assessed as fluorescence quenching intensity at 5 uM at temperature of 318 K by fluorescence spectroscopic method relative to control. The assay is classed as nucleic-acid assay. To be noted: Bos taurus.
Assay [8] relates to Calf thymus DNA. The assay is described as follows: Binding affinity to calf thymus DNA assessed as binding constant at temperature of 308 K by Stern-Volmer quenching plot based fluorescence spectroscopic method. It counts as nucleic-acid assay. As to conditions: Bos taurus.
The test system of assay [9] is Calf thymus DNA. The assay is described as follows: Binding affinity to calf thymus DNA assessed as DNA intercalation by measuring Stem-Volmer quenching constant at temperature of 308 K by fluorescence spectroscopic method. To be noted: Bos taurus. The assay is classed as nucleic-acid assay.
Assay [10] has as its system Calf thymus DNA. Put plainly: Binding affinity to calf thymus DNA assessed as DNA intercalation by measuring Stem-Volmer quenching constant at temperature of 318 K by fluorescence spectroscopic method. To be noted: Bos taurus. The assay is classed as nucleic-acid assay.
The subject of a further assay is SNB-75. The assay is described as follows: Antiproliferative activity against human SNB-75 cells assessed as cell growth inhibition by measuring lethal concentration incubated for 48 hrs by sulforhodamine B assay. To be noted: read-out: LC50 (the source's name). The assay is classed as functional. In outline:
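NCI-60 five-dose screen (10^-4 to 10^-8 M, 10-fold dilutions; DMSO stocks). Cells in RPMI 1640 with 5% FBS and 2 mM L-glutamine, preincubated 24 h, then exposed 48 h at 37 °C, 5% CO2. Fixed with cold TCA, stained with 0.4% SRB, absorbance read at 515 nm. Time-zero plates used as reference. LC50 taken from [(Ti-Tz)/Tz]×100 […].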

For another assay, the system named is SF-539. The assay is described as follows: Antiproliferative activity against human SF-539 cells assessed as cell growth inhibition by measuring lethal concentration incubated for 48 hrs by sulforhodamine B assay. The assay is classed as functional. As to conditions: read-out: LC50 (the source's name).
Assay [11] concerns SF-295. Put plainly: Antiproliferative activity against human SF-295 cells assessed as cell growth inhibition by measuring lethal concentration incubated for 48 hrs by sulforhodamine B assay. It counts as functional. As to conditions: read-out: LC50 (the source's name).
For assay [12], the system named is SN12C. The assay is described as follows: Growth inhibition against human SN12C cells assessed as total growth inhibitory concentration incubated for 48 hrs by sulforhodamine B assay. The assay is classed as functional.
The subject of assay [13] is MDA-MB-435. Put plainly: Growth inhibition against human MDA-MB-435 cells assessed as total growth inhibitory concentration incubated for 48 hrs by sulforhodamine B assay. The assay is classed as functional.
A further assay relates to U-251. The assay is described as follows: Growth inhibition against human U-251 cells assessed as total growth inhibitory concentration incubated for 48 hrs by sulforhodamine B assay. It counts as functional.
The next assay relates to SW-620. Put plainly: Growth inhibition against human SW620 cells assessed as total growth inhibitory concentration incubated for 48 hrs by sulforhodamine B assay. The assay is classed as functional.
For assay [14], the system named is K562. Put plainly: Growth inhibition against human K562 cells assessed as total growth inhibitory concentration incubated for 48 hrs by sulforhodamine B assay. The assay is classed as functional.
In assay [15] the test system is K562. The assay is described as follows: Growth inhibition against human K562 cells incubated for 48 hrs by sulforhodamine B assay. The assay is classed as functional.
The test system of assay [16] is K562. The assay is described as follows: Antiproliferative activity against human K562 cells assessed as cell growth at 0.000001 M incubated for 48 hrs by SRB assay relative to control. As to conditions: read-out: Activity. It counts as functional.
For another assay, the system named is NCI-H226. Put plainly: Antiproliferative activity against human NCI-H226 cells assessed as cell growth at 0.00001 M incubated for 48 hrs by SRB assay relative to control. The assay is classed as functional. As to conditions: read-out: Activity.
Assay [17] concerns SN12C. The assay is described as follows: Antiproliferative activity against human SN12C cells assessed as cell growth at 0.0001 M incubated for 48 hrs by SRB assay relative to control. As to conditions: read-out: Activity. The assay is classed as functional.
Assay [18] relates to K562. Put plainly: Antiproliferative activity against human K562 cells assessed as cell growth at 0.00000001 M incubated for 48 hrs by SRB assay relative to control. As to conditions: dose 10 nM, read-out: Activity. It counts as functional.

For the compound `c1ccc(Cn2cnc3ccc(-c4nc(-c5ccc6c(c5)ncn6C5CCCCC5)cn5ccnc45)cc32)cc1`, in the assay with SF-295 [1], the TGI turned out to be 2.98 µM. For the same compound, the GI50 was determined as 1.92 µM in the assay on MDA-MB-468, 2.24 µM with UACC-257, 2.2 µM in the assay on MDA-MB-435 [2] and 1.15 µM in the assay with RPMI-8226. The values for the growth at 0.1 µM in the assay on CCRF-CEM, in the assay with SF-295 [3] and with 786-0 were 113%, 92% and 86%, respectively. The growth at 1 µM in the assay on NCI-H322M came to 89%; in the assay with NCI-H522 it was 88%; in the assay with SF-295 [4] it was 74%; with PC-3, 75%. In the assay on HL-60, the growth at 10 µM was -24%. Moreover, the growth at 100 µM was -39% in the assay with COLO 205 and -33% in the assay with HCT-116.
For the compound `COc1ccc(-c2cn3ccnc3c(-c3ccc4ncn(C5CCCCC5)c4c3)n2)cc1`, the results for the deltaG in the assay with Calf thymus DNA [5] and in the assay with Calf thymus DNA [6] were -3.79 kcal/mol and -7.91 kcal/mol, respectively. In the assay with Calf thymus DNA [7], the Activity amounted to 60%. For the same compound, the Kb with Calf thymus DNA [8] was 4.57 10^4/M. Moreover, the figures for the KSV in the assay on Calf thymus DNA [9] and in the assay with Calf thymus DNA [10] were 1.68 10^4/M and 0.73 10^4/M, respectively. In addition, the CC50 in the assay with SNB-75, in the assay with SF-539 and in the assay on SF-295 [11] was > 100 µM in each case. Moreover, the TGI in the assay with SN12C [12], with MDA-MB-435 [13], with U-251, in the assay with SW-620 and in the assay on K562 [14] was > 100 µM throughout. For the same compound, the GI50 is 0.863 µM in the assay with MDA-MB-468; > 100 µM in the assay on UACC-257; 0.312 µM with MDA-MB-435 [2]; 2.96 µM with RPMI-8226; 0.422 µM in the assay on K562 [15]. Also, the growth at 0.1 µM came to 107% in the assay with CCRF-CEM, 91% with SF-295 [3] and 93% with 786-0. Moreover, the growth at 1 µM in the assay on K562 [16] was 25%; in the assay on NCI-H322M, 87%; with NCI-H522 it was 28%; with SF-295 [4] it was 18%; in the assay on PC-3, 37%. In addition, the growth at 10 µM was -22% in the assay with HL-60 and 25% in the assay on NCI-H226. Besides, the growth at 100 µM in the assay on COLO 205 is -5%; with HCT-116, -29%; in the assay on SN12C [17], 31%. Besides, in the assay with K562 [18], the growth at 0.01 µM was determined as 105%.
